ChEMBL document CHEMBL4145654, “Structure-Based Discovery of CF53 as a Potent and Orally Bioavailable Bromodomain and Extra-Terminal (BET) Bromodomain Inhibitor” (J Med Chem, 2018)

Key:
MOLM-13 = assay: Growth inhibition of human MOLM13 cells after 4 days by WST-8 assay; format: functional, cell-based; settings: MOLM-13, 96 h
Summary of the method: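 Leukemia cells, used within 3 months of thaw, were seeded at 10 000 cells/well and exposed to serially diluted compound in culture medium for 4 days. WST-8 reagent was added at 10% (v/v) final for 1−3 h, and absorbance was read at 450 nm. Readings were normalized to DMSO-treated cells, and the IC50 was fitted by nonlinear regression.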

[1] = Drug uptake in tumor of SCID mouse xenografted with human MDA-MB-231 cells at 50 mg/kg administered via oral gavage measured after 1 hr; format: ADME, organism-based, Neoplasm; settings: read-out: Drug uptake
Summary of the method: (§1)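 Limited PK in SCID mice bearing MDA-MB-231 tumors, 50 mg/kg given by oral gavage. Plasma and tumor tissue drug levels measured at two time points per compound. Values are the mean of two mice/tumors per time point.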

[2] = Plasma concentration in SCID mouse xenografted with human MDA-MB-231 cells at 50 mg/kg administered via oral gavage measured after 6 hrs; format: ADME, organism-based
Summary of the method: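 SCID mice carrying MDA-MB-231 tumors dosed orally at 50 mg/kg. Plasma drug level determined by LC-MS/MS (positive-ion MRM, C18 column, formic acid/acetonitrile gradient). Value is the mean from two mice per time point.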

[3] = Drug uptake in tumor of SCID mouse xenografted with human MDA-MB-231 cells at 50 mg/kg administered via oral gavage measured after 6 hrs; format: ADME, organism-based, Neoplasm; settings: read-out: Drug uptake; summary of the method: as §1
MDA-MB-231 [4] = assay: Growth inhibition of human MDA-MB-231 cells after 4 days by WST-8 assay; format: functional, cell-based; settings: MDA-MB-231, 96 h
Summary of the method: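 Cells used within 3 months of thaw. Breast cancer cells seeded at 3000 cells/well, then serially diluted compound added, cultured 4 days. Growth read by WST-8 (10% v/v final, 1−3 h, 450 nm). Readings normalized to DMSO-treated cells. IC50 by nonlinear regression.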

[5] = biological target: Bromodomain-containing protein 4 (Homo sapiens, UniProt O60885); assay: Inhibition of FAM-labeled ZBA248 binding to recombinant human BRD4 bromodomain 1 (44 to 168 residues) expressed in Rosetta2 Escherichia coli DE3 cells after 30 mins by fluorescence polarization assay
Summary of the method: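 Recombinant human BRD4 BD1 (residues 44−168) in a fluorescence polarization competitive binding assay, run as described in earlier work.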

[6] = Plasma concentration in SCID mouse xenografted with human MDA-MB-231 cells at 50 mg/kg administered via oral gavage measured after 1 hr; format: ADME, organism-based; summary of the method: as §1
MDA-MB-231 [7] = assay: Antitumor activity against human MDA-MB-231 cells xenografted in SCID mouse assessed as tumor growth inhibition at 50 mg/kg administered via oral gavage measured on day 44; format: functional; settings: MDA-MB-231, po, 1056 h, read-out: TGI
Summary of the method: (§2)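 Each SCID mouse received a single dorsal subcutaneous tumor of 5 × 10⁶ RS4;11 or MDA-MB-231 cells in 50% Matrigel. At about 100 mm3, mice were randomised to treatment or vehicle control groups. Dosing was by oral gavage at the stated schedules. Tumor volume was L × W²/2, and body weight was tracked. TGI versus vehicle at end of treatment was tested by unpaired two-tailed t-test.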

RS4-11 = assay: Antitumor activity against human RS4:11 cells xenografted in SCID mouse assessed as tumor growth inhibition at 50 mg/kg administered via oral gavage measured on day 35; format: functional; settings: RS4-11, po, 840 h, read-out: TGI; summary of the method: as §2
[8] = Drug uptake in tumor of SCID mouse xenografted with human MDA-MB-231 cells at 50 mg/kg administered via oral gavage measured after 0.5 hrs; format: ADME, organism-based, Neoplasm; settings: read-out: Drug uptake; summary of the method: as §1
[9] = Plasma concentration in SCID mouse xenografted with human MDA-MB-231 cells at 50 mg/kg administered via oral gavage measured after 0.5 hrs; format: ADME, organism-based; summary of the method: as §1

COc1cc2c(cc1-c1c(C)noc1C)[nH]c1nc(C)nc(Nc3c4c(nn3C)CCC4)c12
IC50 (MOLM-13): 5 nM
concentration at 1 h [1]: 1510 ng/g
concentration at 6 h [2]: 1580 ng/mL
concentration at 6 h [3]: 600 ng/g
IC50 (MDA-MB-231 [4]): 67 nM
IC50 [5]: 5.5 nM
Ki [5]: < 1 nM
concentration at 1 h [6]: 4880 ng/mL

COc1cc2c(cc1-c1c(C)noc1C)[nH]c1nc(C)nc(Nc3cc(C(C)(C)C)nn3C)c12
IC50 (MOLM-13): 23 nM
concentration at 1 h [1]: 305 ng/g
concentration at 6 h [2]: 458 ng/mL
concentration at 6 h [3]: 268 ng/g
IC50 (MDA-MB-231 [4]): 23.5 nM
IC50 [5]: 10.5 nM
Ki [5]: 1.2 nM
concentration at 1 h [6]: 923 ng/mL

COc1cc2c(cc1-c1c(C)noc1C)[nH]c1nc(C)nc(Nc3c4c(nn3C)CCCC4)c12
IC50 (MOLM-13): 11.3 nM
concentration at 1 h [1]: 466 ng/g
concentration at 6 h [2]: 1150 ng/mL
concentration at 6 h [3]: 132 ng/g
IC50 (MDA-MB-231 [4]): 17.5 nM
IC50 [5]: 4.9 nM
Ki [5]: < 1 nM
concentration at 1 h [6]: 2980 ng/mL

COc1cc2c(cc1-c1c(C)noc1C)[nH]c1nc(C)nc(Nc3nn(C)c4ccncc34)c12
IC50 [5]: 228 nM
Ki [5]: 77.9 nM

COc1cc2c(cc1-c1c(C)noc1C)[nH]c1nc(C)nc(Nc3nn(C)c4ncccc34)c12
IC50 [5]: 20.8 nM
Ki [5]: 4.9 nM

COc1cc2c(cc1-c1c(C)noc1C)[nH]c1nc(C)nc(Nc3nn(CCO)c4ccccc34)c12
IC50 [5]: 9.8 nM
Ki [5]: 1 nM

COc1ccc2c(Nc3nc(C)nc4[nH]c5cc(-c6c(C)noc6C)c(OC)cc5c34)nn(C)c2c1
IC50 [5]: 196 nM
Ki [5]: 66.5 nM

Cc1sc2c(c1C)C(c1ccc(Cl)cc1)=N[C@@H](CC(=O)Nc1ccc(O)cc1)c1nnc(C)n1-2 [BIRABRESIB]
inhibition in vivo at 50 mg/kg (MDA-MB-231 [7]): 21%
inhibition in vivo at 50 mg/kg (RS4-11): 33%

COc1cc2c(cc1-c1c(C)noc1C)[nH]c1nc(C)nc(Nc3nn(C)c4cccc(F)c34)c12
Ki [5]: 21.5 nM

COc1cc2c(cc1-c1c(C)noc1C)[nH]c1nc(C)nc(Nc3cc(C)nn3C3CCCC3)c12
IC50 (MOLM-13): 17.7 nM
IC50 (MDA-MB-231 [4]): 25 nM
IC50 [5]: 4 nM
Ki [5]: < 1 nM

COc1cc2c(cc1-c1c(C)noc1C)[nH]c1nc(C)nc(Nc3nn(C)c4ccc(F)cc34)c12
Ki [5]: 16.7 nM

COc1cc2c(cc1-c1c(C)noc1C)[nH]c1nc(C)nc(Nc3cc(C)n(C)n3)c12
IC50 (MOLM-13): 30.7 nM
IC50 (MDA-MB-231 [4]): 81.1 nM
IC50 [5]: 24.9 nM
Ki [5]: 6.3 nM

COc1cc2c(cc1-c1c(C)noc1C)[nH]c1nc(C)nc(Nc3cc(C(C)C)nn3C)c12
IC50 (MOLM-13): 11.7 nM
concentration at 1 h [1]: 736 ng/g
concentration at 6 h [2]: 1870 ng/mL
concentration at 6 h [3]: 166 ng/g
IC50 (MDA-MB-231 [4]): 26 nM
Ki [5]: < 1 nM
concentration at 1 h [6]: 6240 ng/mL

COc1cc2c(cc1-c1c(C)noc1C)[nH]c1nc(C)nc(Nc3n[nH]c4ccccc34)c12
IC50 [5]: 11.8 nM
Ki [5]: 1.7 nM

COc1cc2c(cc1-c1c(C)noc1C)[nH]c1nc(C)nc(Nc3nn(C)c4c3CCCC4)c12
IC50 (MOLM-13): 41.9 nM
IC50 (MDA-MB-231 [4]): 58.3 nM
Ki [5]: < 1 nM

COc1cc2c(cc1-c1c(C)noc1C)[nH]c1nc(C)nc(Nc3nn(C)c4cccnc34)c12
IC50 [5]: 229 nM
Ki [5]: 78 nM

COc1cc2c(cc1-c1c(C)noc1C)[nH]c1nc(C)nc(Nc3nn(C)c4c(F)cccc34)c12
IC50 [5]: 95.2 nM
Ki [5]: 31 nM

CCn1nc(C)cc1Nc1nc(C)nc2[nH]c3cc(-c4c(C)noc4C)c(OC)cc3c12
IC50 (MOLM-13): 15.4 nM
IC50 (MDA-MB-231 [4]): 26.3 nM
IC50 [5]: 16.8 nM
Ki [5]: 3.4 nM

COc1cc2c(cc1-c1c(C)noc1C)[nH]c1nc(C)nc(Nc3cc(C)nn3C(C)C)c12
IC50 (MOLM-13): 5 nM
IC50 (MDA-MB-231 [4]): 29.6 nM
Ki [5]: 0.5 nM

COc1cc2c(cc1-c1c(C)noc1C)[nH]c1nc(C)nc(Nc3cc(C)nn3C3CCC3)c12
IC50 (MOLM-13): 38.8 nM
IC50 (MDA-MB-231 [4]): 26 nM
IC50 [5]: 14.3 nM
Ki [5]: 2.6 nM

COc1cc2c(cc1-c1c(C)noc1C)[nH]c1nc(C)nc(Nc3cc(C)nn3C)c12
IC50 (MOLM-13): 10.3 nM
IC50 (MDA-MB-231 [4]): 55.1 nM
IC50 [5]: 9.4 nM
Ki [5]: 0.8 nM

COc1cc2c(cc1-c1c(C)noc1C)[nH]c1nc(C)nc(Nc3cc(C)nn3C(C)(C)C)c12
IC50 (MOLM-13): 10.6 nM
concentration at 6 h [2]: 127 ng/mL
concentration at 0.5 h [8]: 5230 ng/g
concentration at 6 h [3]: 621 ng/g
IC50 (MDA-MB-231 [4]): 13.9 nM
concentration at 0.5 h [9]: 3680 ng/mL
IC50 [5]: 4.4 nM
Ki [5]: < 1 nM

COc1cc2c(cc1-c1c(C)noc1C)[nH]c1nc(C)nc(Nc3c(C)c(C4CC4)nn3C)c12
IC50 (MOLM-13): 201 nM
IC50 (MDA-MB-231 [4]): 319 nM
IC50 [5]: 51.7 nM
Ki [5]: 15.8 nM

COc1cc2c(cc1-c1c(C)noc1C)[nH]c1nc(C)nc(Nc3nn(C)c4ccccc34)c12
IC50 [5]: 9.1 nM
Ki [5]: 0.7 nM

COc1cc2c(cc1-c1c(C)noc1C)[nH]c1nc(C)nc(Nc3nn(C)c4cc(F)ccc34)c12
IC50 [5]: 87.6 nM
Ki [5]: 28.4 nM

COc1cc2c(cc1-c1c(C)noc1C)[nH]c1nc(C)nc(Nc3cc(C(C)(C)C(F)(F)F)nn3C)c12
IC50 (MOLM-13): 75 nM
IC50 (MDA-MB-231 [4]): 164 nM
IC50 [5]: 13.8 nM
Ki [5]: 2.4 nM

COc1cc2c(cc1-c1c(C)noc1C)[nH]c1nc(C)nc(Nc3cc(C4CCC4)nn3C)c12
IC50 (MOLM-13): 26.6 nM
IC50 (MDA-MB-231 [4]): 63.2 nM
IC50 [5]: 12.8 nM
Ki [5]: 2 nM

COc1cc2c(cc1-c1c(C)noc1C)[nH]c1nc(C)nc(Nc3cc(C(F)(F)F)nn3C)c12
IC50 (MOLM-13): 56 nM
IC50 (MDA-MB-231 [4]): 156 nM
IC50 [5]: 15.8 nM
Ki [5]: 3.1 nM
